Reference: ChEMBL document CHEMBL1687824, “Overexpression of patA and patB, which encode ABC transporters, is associated with fluoroquinolone resistance in clinical isolates of Streptococcus pneumoniae” (2011)

Key:
[1] = system: Streptococcus pneumoniae; assay: Antibacterial activity against fluoroquinolone-resistant Streptococcus pneumoniae M98 FQ-R overexpressing patA, patB by standardized agar doubling dilution method in presence of 20 ug/ml reserpine efflux pump inhibitor; type: functional
Summary of the method: (§1)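 MIC by agar doubling dilution per BSAC guidelines; strains pregrown in brain heart infusion broth 24 h, 37°C, 5% CO2. MICs measured alone and with efflux pump inhibitors reserpine (20 μg/ml) or sodium orthovanadate (50 μM); synergy defined as ≥2-dilution MIC reduction in presence of inhibitor.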

[2] = system: Streptococcus pneumoniae; assay: Antibacterial activity against fluoroquinolone, dye-resistant Streptococcus pneumoniae M42 overexpressing patA, patB by standardized agar doubling dilution method in presence of 50 uM sodium orthovanadate efflux pump inhibitor; type: functional
Summary of the method: (§2)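 MIC by agar doubling dilution following BSAC guidelines. Strains grown in brain heart infusion broth 24 h at 37°C in 5% CO2. Where an efflux pump inhibitor applies, MIC redetermined with reserpine at 20 μg/ml or sodium orthovanadate at 50 μM. Synergy taken as a fall in MIC of ≥2 dilutions with inhibitor present. Dye resistance defined relative to R6 (both dyes ≥2 dilutions higher).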

[3] = system: Streptococcus pneumoniae; assay: Antibacterial activity against Streptococcus pneumoniae M308 overexpressing patA, patB and inactivated patB with single mutation by standardized agar doubling dilution method in presence of 50 uM sodium orthovanadate efflux pump inhibitor; type: functional
Summary of the method: (§3)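 MICs determined by BSAC standardized agar doubling dilution. Strains were grown in brain heart infusion broth for 24 h at 37°C in 5% CO2. Inhibitor arms had reserpine at 20 μg/ml or sodium orthovanadate at 50 μM in the agar. Mutants were made by transforming magellan2 insertion amplimers into clinical isolates and selecting on spectinomycin 100 mg/liter, with a no-DNA spontaneous-mutation control.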

[4] = system: Streptococcus pneumoniae; assay: Antibacterial activity against fluoroquinolone, dye-resistant Streptococcus pneumoniae M297 overexpressing patA, patB by standardized agar doubling dilution method in presence of 50 uM sodium orthovanadate efflux pump inhibitor; type: functional; summary of the method: as §2
[5] = system: Streptococcus pneumoniae; assay: Antibacterial activity against Streptococcus pneumoniae M87B overexpressing patA, patB and inactivated patB with single mutation by standardized agar doubling dilution method in presence of 50 uM sodium orthovanadate efflux pump inhibitor; type: functional
Summary of the method: (§4)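 MICs were determined by BSAC agar doubling dilution in the presence of sodium orthovanadate at 50 μM. Cultures were grown in BHI broth for 24 h at 37°C in 5% CO2, with R6 as control. Synergy was defined as an MIC reduction of ≥2 dilutions with the inhibitor present.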

[6] = system: Streptococcus pneumoniae; assay: Antibacterial activity against fluoroquinolone, dye-resistant Streptococcus pneumoniae M42 overexpressing patA, patB by standardized agar doubling dilution method in presence of 20 ug/ml reserpine efflux pump inhibitor; type: functional; summary of the method: as §2
[7] = system: Streptococcus pneumoniae; assay: Antibacterial activity against Streptococcus pneumoniae M306 overexpressing patA, patB and inactivated patB with single mutation by standardized agar doubling dilution method; type: functional; summary of the method: as §3
[8] = system: Streptococcus pneumoniae; assay: Antibacterial activity against Streptococcus pneumoniae M50A overexpressing patA, patB and inactivated patA with single mutation by standardized agar doubling dilution method in presence of 20 ug/ml reserpine efflux pump inhibitor; type: functional
Summary of the method: (§5)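 MICs were determined by BSAC agar doubling dilution in the presence of reserpine at 20 μg/ml. Strains were grown in BHI broth for 24 h at 37°C in 5% CO2, with R6 as control. Synergy was defined as an MIC drop of ≥2 dilutions with the inhibitor.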

[9] = system: Streptococcus pneumoniae; assay: Antibacterial activity against Streptococcus pneumoniae M304 overexpressing patA, patB and inactivated patA with single mutation by standardized agar doubling dilution method in presence of 50 uM sodium orthovanadate efflux pump inhibitor; type: functional; summary of the method: as §3
[10] = system: Streptococcus pneumoniae; assay: Antibacterial activity against wild type Streptococcus pneumoniae M3 NCTC 7466 type 2 by standardized agar doubling dilution method in presence of 50 uM sodium orthovanadate efflux pump inhibitor; type: functional; summary of the method: as §1
[11] = system: Streptococcus pneumoniae; assay: Antibacterial activity against Streptococcus pneumoniae M55B overexpressing patA, patB and inactivated patB with single mutation by standardized agar doubling dilution method in presence of 50 uM sodium orthovanadate efflux pump inhibitor; type: functional; summary of the method: as §4
[12] = system: Streptococcus pneumoniae; assay: Antibacterial activity against fluoroquinolone, dye-resistant Streptococcus pneumoniae M296 overexpressing patA, patB by standardized agar doubling dilution method in presence of 50 uM sodium orthovanadate efflux pump inhibitor; type: functional; summary of the method: as §2
[13] = system: Streptococcus pneumoniae; assay: Antibacterial activity against fluoroquinolone, dye-resistant Streptococcus pneumoniae M74 overexpressing patA, patB by standardized agar doubling dilution method in presence of 50 uM sodium orthovanadate efflux pump inhibitor; type: functional; summary of the method: as §2
[14] = system: Streptococcus pneumoniae; assay: Antibacterial activity against Streptococcus pneumoniae M50B overexpressing patA, patB and inactivated patB with single mutation by standardized agar doubling dilution method in presence of 50 uM sodium orthovanadate efflux pump inhibitor; type: functional; summary of the method: as §4
[15] = system: Streptococcus pneumoniae; assay: Antibacterial activity against Streptococcus pneumoniae M316 overexpressing patA, patB and inactivated patA with single mutation by standardized agar doubling dilution method in presence of 20 ug/ml reserpine efflux pump inhibitor; type: functional; summary of the method: as §5
[16] = system: Streptococcus pneumoniae; assay: Antibacterial activity against Streptococcus pneumoniae M318 overexpressing patA, patB and inactivated patA with single mutation by standardized agar doubling dilution method; type: functional
Summary of the method: (§6)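 MICs were determined by agar doubling dilution following BSAC guidelines, with no efflux inhibitor. Strains were grown in brain heart infusion broth for 24 h at 37°C in 5% CO2. Species identity was confirmed by Gram stain, optochin sensitivity and capsule test. Control strain R6 was tested alongside.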

[17] = system: Streptococcus pneumoniae; assay: Antibacterial activity against Streptococcus pneumoniae M310 overexpressing patA, patB and inactivated patB with single mutation by standardized agar doubling dilution method; type: functional; summary of the method: as §3
[18] = system: Streptococcus pneumoniae; assay: Antibacterial activity against Streptococcus pneumoniae M87A overexpressing patA, patB and inactivated patA with single mutation by standardized agar doubling dilution method in presence of 20 ug/ml reserpine efflux pump inhibitor; type: functional; summary of the method: as §5
[19] = system: Streptococcus pneumoniae; assay: Antibacterial activity against dye-resistant Streptococcus pneumoniae by standardized agar doubling dilution method in presence of 50 uM sodium orthovanadate efflux pump inhibitor; type: functional; summary of the method: as §2
[20] = system: Streptococcus pneumoniae; assay: Antibacterial activity against Streptococcus pneumoniae M314 overexpressing patA, patB and inactivated patA with single mutation by standardized agar doubling dilution method in presence of 20 ug/ml reserpine efflux pump inhibitor; type: functional; summary of the method: as §3
[21] = system: Streptococcus pneumoniae; assay: Antibacterial activity against Streptococcus pneumoniae M87A overexpressing patA, patB and inactivated patA with single mutation by standardized agar doubling dilution method; type: functional; summary of the method: as §6
[22] = system: Streptococcus pneumoniae; assay: Antibacterial activity against wild type Streptococcus pneumoniae M3 NCTC 7466 type 2 by standardized agar doubling dilution method; type: functional; summary of the method: as §2
[23] = system: Streptococcus pneumoniae; assay: Antibacterial activity against Streptococcus pneumoniae M307 overexpressing patA, patB and inactivated patB with single mutation by standardized agar doubling dilution method in presence of 20 ug/ml reserpine efflux pump inhibitor; type: functional; summary of the method: as §3
[24] = system: Streptococcus pneumoniae; assay: Antibacterial activity against Streptococcus pneumoniae M50A overexpressing patA, patB and inactivated patA with single mutation by standardized agar doubling dilution method; type: functional; summary of the method: as §6
[25] = system: Streptococcus pneumoniae; assay: Antibacterial activity against Streptococcus pneumoniae M87B overexpressing patA, patB and inactivated patB with single mutation by standardized agar doubling dilution method; type: functional; summary of the method: as §6
[26] = system: Streptococcus pneumoniae; assay: Antibacterial activity against fluoroquinolone, dye-resistant Streptococcus pneumoniae M297 overexpressing patA, patB by standardized agar doubling dilution method; type: functional; summary of the method: as §2
[27] = system: Streptococcus pneumoniae; assay: Antibacterial activity against fluoroquinolone-resistant Streptococcus pneumoniae M100 FQ-R overexpressing patA, patB by standardized agar doubling dilution method; type: functional; summary of the method: as §1
[28] = system: Streptococcus pneumoniae; assay: Antibacterial activity against Streptococcus pneumoniae M298 overexpressing patA, patB and inactivated patA with single mutation by standardized agar doubling dilution method in presence of 50 uM sodium orthovanadate efflux pump inhibitor

O=C(O)c1cn(C2CC2)c2cc(N3CCNCC3)c(F)cc2c1=O [CIPROFLOXACIN]
4 µg/mL: MIC [7] | MIC [8] | MIC [14] | MIC [17] | MIC [24]
0.12 µg/mL: MIC [3]
2 µg/mL: MIC [1] | MIC [9] | MIC [11]
8 µg/mL: MIC [4] | MIC [5] | MIC [12] | MIC [15] | MIC [18] | MIC [20] | MIC [21] | MIC [23] | MIC [25] | MIC [26] | MIC [27] | MIC [28]
32 µg/mL: MIC [6]
64 µg/mL: MIC [13]
1 µg/mL: MIC [10] | MIC [22]
16 µg/mL: MIC [2] | MIC [16]
0.5 µg/mL: MIC90 [19]

CC[n+]1c(-c2ccccc2)c2cc(N)ccc2c2ccc(N)cc21.[Br-] [HOMIDIUM BROMIDE]
0.5 µg/mL: MIC [3] | MIC [5] | MIC [6] | MIC [8] | MIC [11] | MIC [14] | MIC [15] | MIC [16] | MIC [18] | MIC [20] | MIC [21] | MIC [23] | MIC [24] | MIC [25] | MIC [28]
8 µg/mL: MIC [26]
0.3 µg/mL: MIC [10]
0.25 µg/mL: MIC [7] | MIC [9]
4 µg/mL: MIC [27]
2 µg/mL: MIC [12] | MIC [22]
1 µg/mL: MIC [2] | MIC [4] | MIC [13] | MIC [19] | MIC90 [19]
16 µg/mL: MIC [17]
0.12 µg/mL: MIC [1]
